The values below come from article PMC10210236 (ACS Omega, 2023).

The test system of one data set is C13* cells. Briefly: Flow cytometric analysis of cell cycle. As to conditions: 48 h, concentration approx. IC50. Type of data set: cell-based, human. (In general: A flow cytometer gives signals particle by particle.)
Data set [1] in a line: Dissolution / intrinsic dissolution rate of pellets in pH 1.2. Type of data set: physicochemical. As to conditions: neat drug; for pure drug dissolution value: gastric pH 1.2 (0.1 N HCl). In outline:
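Run in 0.1 N HCl, pH 1.2, simulating gastric conditions, in a 500 mL medium over 3 h with sampling from 15 to 180 min. Read-outs were cumulative amount dissolved and intrinsic dissolution rate, quantified separately for each drug component from the salt. Salt batch was scaled up by ethanol drop grinding, with phase purity checked by PXRD profile fitting. Leftover solids were characterized afterwards.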

The next data set concerns 2008 cells. Briefly: Flow cytometric analysis of cell cycle. Type of data set: cell-based, human. To be noted: 48 h, concentration approx. IC50.
The subject of another data set is Sk-Mel28 cells. The data set is described as follows: Flow cytometric analysis of cell cycle. Type of data set: cell-based, human. To be noted: 48 h, concentration approx. IC50.
The test system of data set [2] is 2008, C13*, and Sk-Mel28 cell lines. Briefly: Flow cytometric analysis of cell cycle, statement for all three lines. Type of data set: cell-based, human. As to conditions: 48 h, versus untreated.
A short description of data set [3]: Equilibrium solubility / slurry experiment at pH 1.2, phase of residue. Type of data set: physicochemical. To be noted: pH 1.2 (0.1 N HCl). In outline:
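Equilibrium slurry of salt or free base in 0.1 N HCl, pH 1.2. Undissolved residue was characterized by DSC, TGA, PXRD profile fitting against the single-crystal structure, FESEM morphology, and FESEM-EDX chloride content to detect phase conversion, such as hydrochloride formation.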

For data set [4] the following is noted: cited from earlier work.
Data set [5] has as its system ovarian cancer cell lines (A2780, 2008, A2780/CP, C13*). Briefly: Cytotoxicity screening, ovarian lines taken together. Type of data set: cell-based. To be noted: Homo sapiens, read-out: IC50 range in ovarian cancer cell lines.
Data set [6] concerns BRAF^V600E melanoma cells Sk-Mel28. The data set is described as follows: Cytotoxicity screening. Type of data set: cell-based. As to conditions: Homo sapiens, SK-MEL-28. The method in brief:
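Sk-Mel28 (human BRAF V600E melanoma) cells treated with test compound across a dose–response range. Survival percentage relative to control was read, and IC50 was taken from the curve. Two separate experiments were each run in duplicate, reported as mean ± SEM.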

“Also recorded” adds a separate entry of the source.

In general, IC50 refers to the point on the concentration scale where inhibition reaches its midpoint.

With `CC(C)(C)c1nc(-c2cccc(NS(=O)(=O)c3c(F)cccc3F)c2F)c(-c2ccnc(N)n2)s1` [DBF, dabrafenib], in the data set on C13* cells, the “cells in G0G1 phase” value came out at 68.48%, the “cells in G2/M phase” value amounted to 5.28%, the “cells in S phase” value was 4.60% and the “hypodiploid cells (sub-G1)” value is given as 19.32%. Further, in [1], the “pure drug dissolution value” is reported as 80 mg cm^–2 min^–1. Further, in data set [1] (pH 1.2, 500 mL), the “cumulative drug dissolved, saturation value” is 12.18 mg/L. Besides, in the data set on 2008 cells, the “cells in G0G1 phase” value is 63.91%, the “cells in G2/M phase” value came out at 10.76%, the “cells in S phase” value is given as 3.53% and the hypodiploid cells amounted to 19.32%. Moreover, in the data set with Sk-Mel28 cells, the “cells in G0G1 phase” value was 65.11%, the “cells in G2/M phase” value came to 4.53%, the “cells in S phase” value came to 3.95% and the “hypodiploid cells (sub-G1)” value amounted to 23.46%. The “fold increase of hypodiploid cells” value in data set [2] is reported as approximately 4 fold.
Turning to `CC(C)(C)c1nc(-c2cccc(NS(=O)(=O)c3c(F)cccc3F)c2F)c(-c2ccnc(N)n2)s1.O` [DBF·MH], in data set [3], the “solubility of the phase formed at pH 1.2 (in words)” value is reported as “comparatively less soluble; also recorded: very poor”.
For the molecule `Cc1[nH]c2ccccc2c1CCNCc1ccc(/C=C/C(=O)NO)cc1` [PAN, panobinostat], in the data set with C13* cells, the “cells in G0G1 phase” value is listed as 47.46%, the “cells in G2/M phase” value came to 10.27%, the “cells in S phase” value was 6.85% and the “hypodiploid cells (sub-G1)” value is listed as 30.15%. In addition, the “pure drug dissolution value” in [1] was found to be 10 mg cm^–2 min^–1. The “cumulative drug dissolved at 15 min” value in [1] (pH 1.2, 500 mL, 15 min) amounted to 4.60 mg/L. Also, the “cumulative drug dissolved at 180 min” value in data set [1] (pH 1.2, 500 mL, 180 min) is 20.81 mg/L. Also, the “pKa (indole NH)” value in data set [4] was 8.4. In addition, in the data set with 2008 cells, the “cells in G0G1 phase” value is 37.98%, the “cells in G2/M phase” value amounted to 9.99%, the “cells in S phase” value was 6.78% and the hypodiploid cells is 42.32%. Besides, in data set [5], the IC50 is 4 to 9 nM. Further, in the data set with Sk-Mel28 cells, the “cells in G0G1 phase” value amounted to 42.53%, the “cells in G2/M phase” value was found to be 18.73%, the “cells in S phase” value worked out at 5.17% and the “hypodiploid cells (sub-G1)” value stood at 30.07%. For the same molecule, in [6], the IC50 is 45.3 ± 12 nM.
`Cc1[nH]c2ccccc2c1CCNCc1ccc(/C=C/C(=O)NO)cc1.Cl` [PAN·HCl]: in data set [3], the “solubility of the phase formed at pH 1.2 (in words)” value was “high solubility”.
